# Test results: publication PMC3787694 (Biochimica et biophysica acta, 2010)
# Structures can show the parent of a compound that is named as a salt. Where two headings read alike, the source gives them in different places.
# Columns and labels:
# [1] = target: human fetal muscle AChR (α1β1γδ) in TE671 cells (Homo sapiens, UniProt P02708+P07510+P11230+Q07001); type: cell-based
# Torpedo AChR [2] = target: T1, Torpedo AChR (Tetronarce californica, UniProt P02710+P02712+P02714+P02718); experiment: Equilibrium binding of [3H]18-MC to Torpedo AChR native membranes
# Method in brief: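 [3H]18-MC plus unlabelled ligand was added at 0.07–1.2 μM for 2 h at RT, then filtered. Nonspecific binding was measured with 100 μM unlabelled ligand. Kd was taken from the Rosenthal-Scatchard slope and sites/AChR from its x-intercept.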
# [3] = target: Torpedo AChR ion channel ([3H]TCP site) (Tetronarce californica, UniProt P02710+P02712+P02714+P02718); experiment: [3H]TCP competition binding to Torpedo AChRs in different conformational states; settings: for Ki / nH / ΔG: [3H]TCP; for ΔG: 298K
# [4] = target: Torpedo AChR ion channel ([3H]ibogaine site) (Tetronarce californica, UniProt P02710+P02712+P02714+P02718); experiment: [3H]ibogaine competition binding to Torpedo AChRs
# [5] = target: Torpedo AChR ion channel ([3H]18-MC site) (Tetronarce californica, UniProt P02710+P02712+P02714+P02718); type: binding; settings: for Ki / nH / ΔG: [3H]18-MC; for ΔG: 298K
# Torpedo AChR [6] = target: T1, Torpedo AChR; experiment: biochemical; type: binding; settings: for apparent nH: [3H]cytisine binding enhancement; for fractional occupancy (θ): calculated with Eq. (2)
# [7] = target: T2, Torpedo AChR (immobilized) (Tetronarce californica, UniProt P02710+P02712+P02714+P02718); experiment: Binding kinetics by non-linear chromatography on CMAC-Torpedo AChR column; settings: for Kd: Ka; for koff: 20 °C; for ΔG^20: Eq. (4); for kon: kon=koff·Ka
# [8] = target: T2, Torpedo AChR (immobilized); experiment: Thermodynamic parameters by non-linear chromatography; type: binding; settings: for Ea (drug dissociation): Arrhenius plot; for ΔG^20: Eq. (8), 293K; for ΔH^+: Eq. (10); for ΔH°: van't Hoff 10-25 °C
# α3β4 AChR = settings: cited from earlier work
# α4β2 AChR = settings: read-out: inhibitory potency; cited from earlier work
# Torpedo AChR [9] = settings: cited from earlier work
# AChR = settings: cited from earlier work
# Torpedo AChR [10] = settings: cited from earlier work; remark: listed apart in the source
# [11] = 5 min pre-incubation IC50 comparison
# [12] = epibatidine treated column (desensitized state)
# [13] = α-BTx treated column (resting state)
# Chain of human fetal muscle AChR (α1β1γδ) in TE671 cells (P02708 21-457): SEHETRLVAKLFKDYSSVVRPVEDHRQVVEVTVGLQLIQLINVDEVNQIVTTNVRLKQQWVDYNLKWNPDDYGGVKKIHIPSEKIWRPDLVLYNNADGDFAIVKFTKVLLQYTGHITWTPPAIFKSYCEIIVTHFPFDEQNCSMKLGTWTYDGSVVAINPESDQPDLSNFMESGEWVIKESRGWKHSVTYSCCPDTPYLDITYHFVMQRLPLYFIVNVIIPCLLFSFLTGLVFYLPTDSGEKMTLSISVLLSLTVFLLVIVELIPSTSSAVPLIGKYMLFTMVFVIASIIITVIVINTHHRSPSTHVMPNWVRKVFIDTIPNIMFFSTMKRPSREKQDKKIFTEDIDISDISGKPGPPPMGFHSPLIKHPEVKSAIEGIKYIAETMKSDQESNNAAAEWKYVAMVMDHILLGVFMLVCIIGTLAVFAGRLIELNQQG
# Chain of human fetal muscle AChR (α1β1γδ) in TE671 cells (Q07001 22-517): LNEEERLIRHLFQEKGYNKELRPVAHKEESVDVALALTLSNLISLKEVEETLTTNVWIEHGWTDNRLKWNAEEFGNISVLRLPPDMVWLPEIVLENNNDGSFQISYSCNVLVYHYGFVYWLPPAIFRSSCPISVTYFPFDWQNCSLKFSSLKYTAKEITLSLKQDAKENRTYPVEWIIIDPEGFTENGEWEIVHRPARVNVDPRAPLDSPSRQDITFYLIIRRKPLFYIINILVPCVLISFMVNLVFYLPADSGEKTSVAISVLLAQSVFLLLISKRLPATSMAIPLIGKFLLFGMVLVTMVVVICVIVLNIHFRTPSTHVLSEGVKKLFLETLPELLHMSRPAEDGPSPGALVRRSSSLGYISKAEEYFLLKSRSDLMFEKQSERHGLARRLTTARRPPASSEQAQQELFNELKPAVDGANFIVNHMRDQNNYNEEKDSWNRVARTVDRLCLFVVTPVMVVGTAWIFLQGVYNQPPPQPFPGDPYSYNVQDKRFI
# Chain of human fetal muscle AChR (α1β1γδ) in TE671 cells (P11230 24-501): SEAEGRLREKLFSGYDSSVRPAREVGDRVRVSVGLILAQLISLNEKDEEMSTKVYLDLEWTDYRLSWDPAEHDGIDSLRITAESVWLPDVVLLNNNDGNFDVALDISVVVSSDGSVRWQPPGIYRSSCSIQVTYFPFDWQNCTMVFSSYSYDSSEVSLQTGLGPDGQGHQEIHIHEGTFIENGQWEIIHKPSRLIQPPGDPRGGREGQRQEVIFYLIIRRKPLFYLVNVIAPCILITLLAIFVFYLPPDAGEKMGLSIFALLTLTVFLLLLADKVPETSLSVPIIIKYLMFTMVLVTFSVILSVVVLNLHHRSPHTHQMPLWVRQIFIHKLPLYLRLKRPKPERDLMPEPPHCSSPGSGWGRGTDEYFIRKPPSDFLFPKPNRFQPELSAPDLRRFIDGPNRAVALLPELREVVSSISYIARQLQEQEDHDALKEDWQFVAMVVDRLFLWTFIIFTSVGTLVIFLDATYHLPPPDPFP
# Chain of human fetal muscle AChR (α1β1γδ) in TE671 cells (P07510 23-517): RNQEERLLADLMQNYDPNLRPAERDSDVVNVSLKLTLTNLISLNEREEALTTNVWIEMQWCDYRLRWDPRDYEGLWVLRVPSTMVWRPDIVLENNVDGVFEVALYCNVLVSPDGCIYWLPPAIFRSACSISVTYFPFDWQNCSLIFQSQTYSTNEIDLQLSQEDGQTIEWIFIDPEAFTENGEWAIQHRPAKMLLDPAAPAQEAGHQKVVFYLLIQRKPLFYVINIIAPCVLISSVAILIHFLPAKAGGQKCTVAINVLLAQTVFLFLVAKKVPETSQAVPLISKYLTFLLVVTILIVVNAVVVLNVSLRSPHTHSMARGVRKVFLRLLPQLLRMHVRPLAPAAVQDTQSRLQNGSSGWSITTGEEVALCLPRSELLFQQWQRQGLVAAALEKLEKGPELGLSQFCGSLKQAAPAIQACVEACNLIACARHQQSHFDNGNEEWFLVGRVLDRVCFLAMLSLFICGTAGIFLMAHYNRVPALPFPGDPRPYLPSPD
# Chain of Torpedo AChR ion channel ([3H]18-MC site) (P02710 25-461): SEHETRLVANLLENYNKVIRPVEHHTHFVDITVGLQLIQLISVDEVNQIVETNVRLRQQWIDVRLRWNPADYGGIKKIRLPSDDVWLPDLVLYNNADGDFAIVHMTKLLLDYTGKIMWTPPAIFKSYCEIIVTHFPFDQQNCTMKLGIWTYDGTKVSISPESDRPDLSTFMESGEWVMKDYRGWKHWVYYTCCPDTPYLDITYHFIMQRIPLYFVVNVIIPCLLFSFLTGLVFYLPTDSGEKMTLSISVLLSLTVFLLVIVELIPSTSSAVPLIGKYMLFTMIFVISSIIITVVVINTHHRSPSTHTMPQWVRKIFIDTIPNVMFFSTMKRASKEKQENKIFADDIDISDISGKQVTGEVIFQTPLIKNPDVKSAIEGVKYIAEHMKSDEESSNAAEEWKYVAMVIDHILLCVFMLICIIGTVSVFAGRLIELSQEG
# Chain of Torpedo AChR ion channel ([3H]18-MC site) (P02712 25-493): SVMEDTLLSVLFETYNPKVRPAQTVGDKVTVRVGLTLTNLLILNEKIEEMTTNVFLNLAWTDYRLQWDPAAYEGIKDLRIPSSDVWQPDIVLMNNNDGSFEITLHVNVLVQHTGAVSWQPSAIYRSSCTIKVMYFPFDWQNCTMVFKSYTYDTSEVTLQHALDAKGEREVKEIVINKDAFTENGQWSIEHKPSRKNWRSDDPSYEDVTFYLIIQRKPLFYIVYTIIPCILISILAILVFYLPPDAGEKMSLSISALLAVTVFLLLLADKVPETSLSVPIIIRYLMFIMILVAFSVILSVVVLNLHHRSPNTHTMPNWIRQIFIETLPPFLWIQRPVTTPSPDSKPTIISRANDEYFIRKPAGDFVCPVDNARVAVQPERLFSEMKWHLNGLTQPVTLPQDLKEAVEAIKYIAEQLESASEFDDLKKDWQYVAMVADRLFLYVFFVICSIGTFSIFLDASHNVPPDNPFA
# Chain of Torpedo AChR ion channel ([3H]18-MC site) (P02714 18-506): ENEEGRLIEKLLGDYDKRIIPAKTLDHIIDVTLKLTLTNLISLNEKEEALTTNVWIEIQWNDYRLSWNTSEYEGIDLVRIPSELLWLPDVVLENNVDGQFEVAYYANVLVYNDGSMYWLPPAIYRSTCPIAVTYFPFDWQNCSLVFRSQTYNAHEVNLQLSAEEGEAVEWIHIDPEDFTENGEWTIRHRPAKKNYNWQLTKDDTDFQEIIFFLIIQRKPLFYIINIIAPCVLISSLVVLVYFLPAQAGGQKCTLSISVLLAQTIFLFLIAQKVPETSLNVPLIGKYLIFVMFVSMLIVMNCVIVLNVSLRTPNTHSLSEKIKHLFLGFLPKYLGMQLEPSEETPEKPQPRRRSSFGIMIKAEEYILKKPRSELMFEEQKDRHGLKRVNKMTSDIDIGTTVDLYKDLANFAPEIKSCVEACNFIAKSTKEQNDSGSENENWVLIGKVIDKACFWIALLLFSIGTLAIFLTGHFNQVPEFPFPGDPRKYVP
# Chain of Torpedo AChR ion channel ([3H]18-MC site) (P02718 22-522): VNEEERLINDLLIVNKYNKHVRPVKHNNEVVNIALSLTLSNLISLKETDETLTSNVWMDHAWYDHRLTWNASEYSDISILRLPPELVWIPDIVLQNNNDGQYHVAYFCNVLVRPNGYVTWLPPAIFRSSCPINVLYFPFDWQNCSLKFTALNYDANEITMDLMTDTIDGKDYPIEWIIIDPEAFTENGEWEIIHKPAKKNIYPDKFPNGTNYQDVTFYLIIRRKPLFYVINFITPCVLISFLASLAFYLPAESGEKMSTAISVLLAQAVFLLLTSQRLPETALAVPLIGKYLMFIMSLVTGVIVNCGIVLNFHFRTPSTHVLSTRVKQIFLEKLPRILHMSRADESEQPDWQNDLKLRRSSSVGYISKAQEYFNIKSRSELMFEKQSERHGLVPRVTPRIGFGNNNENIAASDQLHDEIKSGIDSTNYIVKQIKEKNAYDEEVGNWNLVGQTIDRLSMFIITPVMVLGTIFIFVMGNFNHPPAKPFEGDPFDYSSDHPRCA
# T1 sequence (P02710 25-461): as the sequence (P02710 25-461) above
# T1 sequence (P02712 25-493): as the sequence (P02712 25-493) above
# T1 sequence (P02714 18-506): as the sequence (P02714 18-506) above
# T1 sequence (P02718 22-522): as the sequence (P02718 22-522) above
# Chain of Torpedo AChR ion channel ([3H]ibogaine site) (P02710 25-461): as the sequence (P02710 25-461) above
# Chain of Torpedo AChR ion channel ([3H]ibogaine site) (P02712 25-493): as the sequence (P02712 25-493) above
# Chain of Torpedo AChR ion channel ([3H]ibogaine site) (P02714 18-506): as the sequence (P02714 18-506) above
# Chain of Torpedo AChR ion channel ([3H]ibogaine site) (P02718 22-522): as the sequence (P02718 22-522) above
# Chain of Torpedo AChR ion channel ([3H]TCP site) (P02710 25-461): as the sequence (P02710 25-461) above
# Chain of Torpedo AChR ion channel ([3H]TCP site) (P02712 25-493): as the sequence (P02712 25-493) above
# Chain of Torpedo AChR ion channel ([3H]TCP site) (P02714 18-506): as the sequence (P02714 18-506) above
# Chain of Torpedo AChR ion channel ([3H]TCP site) (P02718 22-522): as the sequence (P02718 22-522) above
# T2 sequence (P02718 22-522): as above
# T2 sequence (P02712 25-493): as the sequence (P02712 25-493) above
# T2 sequence (P02714 18-506): as the sequence (P02714 18-506) above
# T2 sequence (P02710 25-461): as the sequence (P02710 25-461) above
molecule,measurement,setting,value
"Clc1ccc(C2CC3CCC2N3)cn1 (racemic) [(±)-epibatidine, reference compound]",nH of activation,[1]; agonist activation,1.23 ±0.06
"COCC[C@H]1CC2CN3CCc4c([nH]c5ccccc45)[C@](C(=O)OC)(C2)[C@H]13 [18-MC, 18-methoxycoronaridine]",increase of potency by longer pre-incubation periods,[1]; 4 or 24 h vs 5 min pre-incubation,~2 fold
same,fold more potent than PCP,[1]; [11],~4 fold
same,fold more potent than ibogaine,[1]; [11],~2 fold
same,nH (Hill coefficient),[1]; pre-incubation 5 min,1.56 ±0.15
same,nH (Hill coefficient),[1]; pre-incubation 240 min,1.90 ±0.20
same,nH (Hill coefficient),[1]; pre-incubation 1440 min,1.61 ±0.13
same,manner of inhibition of hα1β1γδ AChR,"[1]; pre-treatment with 1, 10 and 100 μM",dose dependent and noncompetitive manner
same,Kd,Torpedo AChR [2],230 ± 40 nM
same,Ki,[3]; desensitized/CCh-bound state,170 ± 10 nM
same,Ki,[3]; resting/α-BTx-bound state,1400 ± 100 nM
same,fold higher affinity in the desensitized AChR than in the resting AChR,[3]; [3H]TCP binding site,~8 fold
same,nH,[3]; desensitized/CCh-bound state,1.11 ±0.07
same,ΔG,[3]; desensitized/CCh-bound state,-9.23 ± 0.024 kcal/mol
same,nH,[3]; resting/α-BTx-bound state,0.89 ± 0.06
same,ΔG,[3]; resting/α-BTx-bound state,-7.98 ± 0.048 kcal/mol
same,inhibition of the specific binding of [3H]TCP,[3]; both conformational states,~100%
same,Ki,[4],610 ± 80 nM
same,nH,"[4]; [3H]ibogaine, desensitized/CCh-bound state",1.02 ±0.13
same,ΔG,"[4]; [3H]ibogaine, desensitized/CCh-bound state, 298K",-8.48 ± 0.072 kcal/mol
same,inhibition of the specific binding of [3H]ibogaine,[4]; both conformational states (so in the source),~100%
same,Ki,[5]; desensitized/CCh-bound state,470 ± 30 nM
same,Ki,[5]; resting/α-BTx-bound state,1000 ± 100 nM
same,fold higher affinity for the desensitized AChR compared to the resting AChR,[5]; [3H]18-MC competition,~2 fold
same,nH,[5]; desensitized/CCh-bound state,1.02 ±0.06
same,ΔG,[5]; desensitized/CCh-bound state,-8.63 ± 0.048 kcal/mol
same,nH,[5]; resting/α-BTx-bound state,0.70 ± 0.05
same,ΔG,[5]; resting/α-BTx-bound state,-8.2 ± 0.072 kcal/mol
same,EC50,Torpedo AChR [6],300 ± 100 nM
same,fold more potent than ibogaine to induce AChR desensitization,Torpedo AChR [6],~90 fold
same,apparent nH,Torpedo AChR [6],0.81±0.20
same,Kd,[7]; [12],337 nM
same,Kd,[7]; [13],885 nM
same,koff,[7]; [12],0.077 ± 0.001 s⁻¹
same,ΔG^20,[7]; [12],-8.68 ± 0.024 kcal/mol
same,kon,[7]; [12],228000 ± 3000 M⁻¹ s⁻¹
same,koff,[7]; [13],0.109 ± 0.005 s⁻¹
same,ΔG^20,[7]; [13],-8.1 ± 0.024 kcal/mol
same,kon,[7]; [13],123000 ± 2000 M⁻¹ s⁻¹
same,enthalpic contribution relative to the entropic contribution,[8]; desensitized AChR,more than 2 fold
same,−TΔS°,[8]; [12],-2.68 ± 0.287 kcal/mol
same,Ea (drug dissociation),[8]; [12],5.35 ± 0.359 kcal/mol
same,ΔG^20,[8]; [12],-8.68 ± 0.335 kcal/mol
same,ΔH^+,[8]; [12],4.78 ± 0.359 kcal/mol
same,ΔH°,[8]; [12],-5.98 ± 0.263 kcal/mol
same,−TΔS°,[8]; [13],-3.7 ± 0.263 kcal/mol
same,Ea (drug dissociation),[8]; [13],3.92 ± 0.17 kcal/mol
same,ΔG^20,[8]; [13],-8.13 ± 0.335 kcal/mol
same,ΔH^+,[8]; [13],3.32 ± 0.17 kcal/mol
same,ΔH°,[8]; [13],-4.42 ± 0.263 kcal/mol
same,IC50,α3β4 AChR,750 to 900 nM
same,IC50,α4β2 AChR,> 20000 nM
"c1ccc(C2(N3CCCCC3)CCCCC2)cc1 [PCP, phencyclidine]",nH (Hill coefficient),[1]; pre-incubation 5 min,2.30 ±0.04
same,Ki,[5]; desensitized/CCh-bound state,410 ± 30 nM
same,Ki,[5]; resting/α-BTx-bound state,730 ± 50 nM
same,nH,[5]; desensitized/CCh-bound state,0.76 ± 0.03
same,ΔG,[5]; desensitized/CCh-bound state,-8.7 ± 0.024 kcal/mol
same,nH,[5]; resting/α-BTx-bound state,0.88 ± 0.05
same,ΔG,[5]; resting/α-BTx-bound state,-8.37 ± 0.048 kcal/mol
same,inhibition of the specific binding of [3H]18-MC,[5]; both conformational states,~100%
"c1csc(C2(N3CCCCC3)CCCCC2)c1 [[^3H]TCP, [Piperidyl-3,4-^3H(N)]-(N-(1-(2 thienyl)cyclohexyl)-3,4-piperidine)]",Kd,Torpedo AChR [9]; desensitized state,250 nM
same,Kd,Torpedo AChR [9]; resting state,830 nM
"[3H]c1cc([3H])c(=O)n2c1[C@H]1CNC[C@H](C1)C2 [[^3H]cytisine, [^3H]cytisine hydrochloride, reference compound]",fractional occupancy (θ),"Torpedo AChR [6]; bound to the desensitized AChR, 7.7 nM",~0.017%
same,fractional occupancy (θ),"Torpedo AChR [6]; bound to the resting AChR, nH = 1, 7.7 nM",~0.005%
O=c1cccc2n1C[C@@H]1CNC[C@H]2C1 [cytisine],Ki,AChR; desensitized state,450 nM
same,Ki,AChR; resting state,1600 nM
[^3H]18-Methoxycoronaridine [[^3H]18-MC],stoichiometric ratio,Torpedo AChR [2]; desensitized/CCh-bound state,0.86 ± 0.13 binding sites/AChR
same,Kd,"Torpedo AChR [2]; desensitized/CCh-bound state (1 mM CCh), Rosenthal-Scatchard plot",230 nM
[^3H]Ibogaine,Kd,Torpedo AChR [10],5400 nM
ibogaine,nH (Hill coefficient),[1]; pre-incubation 5 min,2.00 ±0.29
same,nH,[5]; desensitized/CCh-bound state,1.11 ±0.07
same,ΔG,[5]; desensitized/CCh-bound state,-6.86 ± 0.048 kcal/mol
same,nH,[5]; resting/α-BTx-bound state,1.04 ±0.08
same,ΔG,[5]; resting/α-BTx-bound state,-6.76 ± 0.048 kcal/mol
same,apparent nH,Torpedo AChR [6],0.99±0.22
same,IC50,α3β4 AChR,220 nM
